According to ChEMBL document CHEMBL1123839, “5-Acyl-3-substituted-benzofuran-2(3H)-ones as potential antiinflammatory agents” (1987):

Key:
Format in all cases: functional
Cavia porcellus [1] = organism: Cavia porcellus; assay: Tested for effect on the production of Lipoxygenase (LO) metabolite, 5,12-diHETE in guinea pig peritoneal polymorphonuclear neutrophils at 30 uM concentration; ND = no data
In short: (§1)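 Guinea pig peritoneal PMNs were incubated with [14C]arachidonic acid and stimulated with calcium ionophore A23187. Compounds were tested at 30 μM in 0.1 N NaOH–Krebs Ringer bicarbonate buffer. Radiolabeled cyclooxygenase and lipoxygenase products were identified by HPLC and GC-MS, separated by TLC and quantified by automatic scanning.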

Cavia porcellus [2] = organism: Cavia porcellus; assay: Tested for effect on the production of cyclooxygenase (COX) metabolite, TXB2 of arachidonic acid in guinea pig peritoneal polymorphonuclear neutrophils at 30 uM concentration; in short: as §1
Rattus norvegicus [3] = organism: Rattus norvegicus; assay: Antiinflammatory activity was assessed improvement of adjuvant induced arthritis in rats, determined by joint mobility of the paw; parameters: concentration or dose not given beside the values
In short: (§2)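 Adjuvant arthritis was induced in female Sprague–Dawley rats (150–170 g, groups of six) by right-hind-paw plantar injection of killed tubercle bacillus in paraffin. Treatment was 33 mg/kg orally, daily for 14 days, starting the day before adjuvant. Joint involvement was scored as the angle through which the hind paws moved easily, given as percent change versus nontreated controls.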

Cavia porcellus [4] = organism: Cavia porcellus; assay: Tested for effect on the production of cyclooxygenase (COX) metabolite, PGF2-alpha (prostaglandin F2-alpha) of arachidonic acid in guinea pig peritoneal polymorphonuclear neutrophils at 30 uM concentration; in short: as §1
Rattus norvegicus [5] = assay: Antiinflammatory activity was assessed by the ability to improve the adjuvant induced arthritis in left secondary lesion in rats at oral doses, 33 mg/kg (volume change in the injected paw measured from day 9 to day 18)
Cavia porcellus [6] = organism: Cavia porcellus; assay: Tested for effect on the production of Lipoxygenase (LO) metabolite, 5-HETE in guinea pig peritoneal polymorphonuclear neutrophils at 30 uM concentration; in short: as §1
Rattus norvegicus [7] = assay: Antiinflammatory activity was assessed by the ability to improve the adjuvant induced arthritis in right primary lesion in rats at oral doses, 33 mg/kg (volume change in the injected paw measured from day 0 to day 8)
In short: (§3)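 Female Sprague–Dawley rats (150–170 g), six per group. Arthritis induced by subcutaneous plantar injection of 0.125 mg killed tubercle bacillus in liquid paraffin into the right hind paw. Dosing was 33 mg/kg orally, daily for 14 days, starting the day before adjuvant. Paw volumes were measured by mercury plethysmography every 2–3 days over 18 days. Primary lesion: right paw, days 0–8. Secondary lesions: right and left (uninjected) paws, days 9–18. Areas under the time-course curves were compared with controls by ANOVA.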

Cavia porcellus [8] = organism: Cavia porcellus; assay: Tested for effect on the production of cyclooxygenase (COX) metabolite, PGE-2 (prostaglandin E2) of arachidonic acid in guinea pig peritoneal polymorphonuclear neutrophils at 30 uM concentration; in short: as §1
Rattus norvegicus [9] = assay: Ability to improve the adjuvant induced arthritis in right secondary lesion in rats at oral doses, 33 mg/kg; in short: as §3
Rattus norvegicus [10] = organism: Rattus norvegicus; assay: Antiinflammatory activity was assessed by the ability to improve the adjuvant induced arthritis in right primary lesion in rats(volume change in the injected paw measured from day 0 to day 8); in short: as §3
Cavia porcellus [11] = organism: Cavia porcellus; assay: Tested for effect on the production of Lipoxygenase (LO) metabolite, 5,12-diHETE in guinea pig peritoneal polymorphonuclear neutrophils at 30 uM concentration; in short: as §1
Rattus norvegicus [12] = organism: Rattus norvegicus; assay: Antiinflammatory activity was assessed by the ability to improve the adjuvant induced arthritis in left secondary lesion in rats (volume change in the […] to day 18)
Rattus norvegicus [13] = organism: Rattus norvegicus; assay: Antiinflammatory activity was assessed by the ability to improve the adjuvant induced arthritis in right secondary lesion in rats (volume change in the injected paw measured from day 9 to day 18); in short: as §3
Rattus norvegicus [14] = assay: Antiinflammatory activity was assessed by the ability to improve the adjuvant induced arthritis rats was determined by joint mobility of the paw at oral doses, 33 mg/kg; in short: as §2
Cavia porcellus [15] = organism: Cavia porcellus; assay: Tested for effect on the production of Lipoxygenase (LOX) metabolite, 5-HETE in guinea pig peritoneal polymorphonuclear neutrophils at 30 uM concentration; in short: as §1
Rattus norvegicus [16] = assay: Antiinflammatory activity was assessed by the ability to improve the adjuvant induced arthritis in left secondary lesion in rats at oral doses, 33 mg/kg (volume change in the uninjected paw measured from day 9 to day 18); in short: as §3

| Compound | Reduction (Cavia porcellus [1]) [%] | Reduction (Cavia porcellus [2]) [%] | Reduction (Rattus norvegicus [3]) [%] | Reduction (Cavia porcellus [4]) [%] | Reduction (Rattus norvegicus [5]) [%] | Reduction (Cavia porcellus [6]) [%] | Reduction (Rattus norvegicus [7]) [%] | Reduction (Cavia porcellus [8]) [%] | Reduction (Rattus norvegicus [9]) [%] | Reduction (Rattus norvegicus [10]) [%] | Reduction (Cavia porcellus [11]) [%] | Reduction (Rattus norvegicus [12]) [%] | Reduction (Rattus norvegicus [13]) [%] | Reduction (Rattus norvegicus [14]) [%] | Reduction (Cavia porcellus [15]) [%] | Reduction (Rattus norvegicus [16]) [%] |
| --- | --- | --- | --- | --- | --- | --- | --- | --- | --- | --- | --- | --- | --- | --- | --- | --- |
| C=CCOc1ccc(C(=O)c2cccs2)cc1C(C)C(=O)O (centres undefined) | -21 | 62 | -14 | 11 | 3 | -25 | 18 | 6 | -8 |  |  |  |  |  |  |  |
| COc1ccc2c(c1)c(CC(=O)O)c(C)n2C(=O)c1ccc(Cl)cc1 [INDOMETHACIN] |  | 91 | 91 | 70 |  | -12 |  | 84 |  | 37 | -81 | 77 | 56 |  |  |  |
| O=C1Oc2ccc(C(=O)c3cccs3)cc2/C1=C/c1ccccc1 |  | 92 |  | 60 | 76 | -18 | 21 | 81 | 48 |  | -10 |  |  | 46 |  |  |
| CC(C(=O)O)c1cc(C(=O)c2ccco2)ccc1O (centres undefined) |  | 87 | 7 | 61 | 13 | -14 | -31 | 87 | -5 |  | -17 |  |  |  |  |  |
| NC1=NN(c2cccc(C(F)(F)F)c2)CC1 [BW-755C] |  | 90 |  | 82 |  |  |  | 79 |  |  | 40 |  |  |  | 45 |  |
| CC(C(=O)O)c1cc(C(=O)c2ccccc2)ccc1O (centres undefined) |  | 75 | 38 | 52 | 61 | -27 | 30 | 77 | 37 |  | -55 |  |  |  |  |  |
| CCC(CC)(C(=O)O)c1cc(C(=O)c2cccs2)ccc1O |  | 90 | 38 | 50 | 45 | -21 | 6 | 54 | 22 |  | -18 |  |  |  |  |  |
| O=C(c1ccc2c(c1)C(C(=O)Nc1ccccc1)C(=O)O2)c1cccs1 (centres undefined) |  | 93 | 1 | 86 | 25 | 94 | 8 | 93 | 6 |  | 85 |  |  |  |  |  |
| O=C(O)Cc1cc(C(=O)c2cccs2)ccc1O |  | 89 | 1 | 74 |  | -72 | 11 | 74 | 20 |  | -62 |  |  |  |  | 10 |
| CC1C(=O)Oc2ccc(C(=O)c3cccs3)cc21 (centres undefined) |  | 67 | 31 | 15 | 48 | 37 | 31 | 61 | 40 |  | 39 |  |  |  |  |  |
| CCC1C(=O)Oc2ccc(C(=O)c3cccs3)cc21 (centres undefined) |  | 90 | 52 | 62 | 81 | 20 | 13 | 79 | 51 |  | 9 |  |  |  |  |  |
| Cc1ccc(C(=O)c2ccc3c(c2)C(C)C(=O)O3)s1 (centres undefined) |  | 86 | 15 | 28 | 36 | -3 | 10 | 65 | 19 |  | 15 |  |  |  |  |  |
